pIC50: −log10 of the molar value. Where a name gives a salt, the structure may show the parent alone.
Experiments:
[1] = tested on: undamaged (control) oligonucleotide; assay: SPR binding of compounds to immobilized undamaged; conditions: 15 µM compound
Method in brief: (§1)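 Biacore T100 SPR. Biotinylated 50-mer oligonucleotide, undamaged or εA-containing, immobilised on a streptavidin-coated C1 chip. Test compound injected at 15 µM in 10 mM HEPES-KOH pH 7.6, 90 mM KCl, 0.05% surfactant P20, at 7°C. Binding read as background-subtracted RU over 60 s injections.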

[2] = tested on: εA-containing oligonucleotide; assay: SPR binding of compounds to immobilized εA-containing oligonucleotide; conditions: 15 µM compound
Method in brief: as §1

[3] = tested on: 8-oxoguanine DNA glycosylase (OGG1); assay: Gel-based OGG1 activity assay; format: biochemical; conditions: 0, 20 and 40 µM; not dose-dependent
Method in brief: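 Purified recombinant OGG1 pre-incubated with test compound for 10 min at room temperature. Then reacted with a ³²P-labelled 8-oxo-dG-containing duplex oligonucleotide for 10 min at 37°C. Products resolved on denaturing 20% polyacrylamide/7 M urea gels at 60°C; band intensities quantified from X-ray film.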

MPG [4] = biological target: T1, MPG (Homo sapiens, UniProt P29372); assay: SPR inhibition of hMPG binding to εA-containing substrate DNA; conditions: 40 µM morin hydrate
T1 sequence (P29372 18-298): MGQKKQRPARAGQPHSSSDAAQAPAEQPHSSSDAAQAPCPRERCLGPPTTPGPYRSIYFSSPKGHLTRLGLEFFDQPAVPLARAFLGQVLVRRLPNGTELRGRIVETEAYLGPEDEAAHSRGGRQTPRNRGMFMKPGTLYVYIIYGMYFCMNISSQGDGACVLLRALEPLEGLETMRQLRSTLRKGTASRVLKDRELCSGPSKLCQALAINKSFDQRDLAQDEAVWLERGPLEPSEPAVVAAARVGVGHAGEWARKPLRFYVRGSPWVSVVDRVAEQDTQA
Method in brief: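 SPR with biotinylated εA-containing 50-mer oligonucleotide immobilised on a streptavidin C1 chip. Injections of 30 nM purified human MPG pre-mixed with test compound (0, 5, 10, 20, 40 µM), 60 s each. Binding taken as background-subtracted RU. Percent inhibition calculated as the decrease in RU versus DMSO.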

repair of εA = assay: Plasmid-based in-cell repair assay, εA-containing M13mp18 plasmid; parameters: species or system human
Method in brief: (§2)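 Lesion (εA or 8-oxo-dG) was placed at the EcoRI site of M13mp18. A phosphorylated lesion primer was annealed to ssDNA, extended with T7 polymerase, ligated with T4 ligase, supercoiled and purified. A549 and HeLa cells (DMEM, 10% FBS, 1% antibiotic) were transfected with 0, 200 or 300 µM test compound. Recovered plasmids were cut with EcoRI (lesion site) and SacI (internal control), and repair was scored by plaque formation.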

repair of 8-oxo-dG = assay: Plasmid-based in-cell repair assay, 8-oxo-dG-containing M13mp18 plasmid; parameters: species or system human
Method in brief: as §2

HeLa cells = assay: MTT assay; format: cell-based, human; conditions: concentrations used in the repair assay, 72 h
A549 cells = assay: MTT assay; format: cell-based, human; conditions: A549, concentrations used in the repair assay, 72 h
APE1 = conditions: high throughput screening; ref Pubchem Bioassay AID 485314 and 2517; cited from earlier work
[5] = tested on: apurinic/apyrimidinic endonuclease 1 (APE1); assay: Gel-based APE1 activity assay; format: biochemical; conditions: 0, 20 and 40 µM
Method in brief: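 Purified recombinant APE1 pre-incubated with test compound for 10 min at room temperature. Then reacted with a ³²P-labelled duplex oligonucleotide carrying a THF abasic-site analogue for 10 min at 37°C. Products resolved on denaturing 20% polyacrylamide/7 M urea gels at 60°C; band intensities quantified from X-ray film.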

DNA polymerase β = conditions: high throughput screening; ref Pubchem Bioassay AID 485314 and 2517; cited from earlier work
MPG [6] = biological target: T1, MPG; assay: Gel-based MPG activity assay in whole cell extracts; format: biochemical; conditions: 0–300 µM compound

SMILES: O=C1c2c(O)ccc(O)c2C(=O)c2c(NCCNCCO)ccc(NCCNCCO)c21 [mitoxantrone dihydrochloride]
- affinity for unmodified (control) DNA [1]: demonstrated affinity for DNA
- affinity for εA-containing DNA [2]: demonstrated affinity for DNA

SMILES: Cc1cc2c(C(C)C)c(O)c(O)c(C=O)c2c(O)c1-c1c(C)cc2c(C(C)C)c(O)c(O)c(C=O)c2c1O [gossypol]
- affinity for unmodified (control) DNA [1]: demonstrated affinity for DNA
- affinity for εA-containing DNA [2]: demonstrated affinity for DNA

SMILES: O.O=c1c(O)c(-c2ccc(O)cc2O)oc2cc(O)cc(O)c12 [morin hydrate]
- effect on OGG1 activity [3]: some promiscuous inhibition
- inhibition of MPG DNA binding (MPG [4]): Complete inhibition
- reduction in repair (repair of εA; 300 µM morin hydrate, A549 and HeLa cells): 50–60%
- repair of εA in live cells (repair of εA; A549 cells, 0, 200, 300 µM): inhibited
- repair of εA in live cells (repair of εA; HeLa cells, 0, 200, 300 µM): inhibited
- pIC50 (repair of εA; Homo sapiens, read-out: IC50 of MPG inhibition in live cells and in extracts): 3.52 to 4.00
- repair of 8-oxo-dG in live cells (repair of 8-oxo-dG; A549 cells, 0, 200, 300 µM): unaffected
- repair of 8-oxo-dG in live cells (repair of 8-oxo-dG; HeLa cells, 0, 200, 300 µM): unaffected
- toxicity (cell survival) (HeLa cells): not toxic
- affinity for unmodified (control) DNA [1]: no detectable affinity
- toxicity (cell survival) (A549 cells): not toxic
- inhibition of APE1 (APE1): inhibit
- affinity for εA-containing DNA [2]: no detectable affinity
- effect on the activity of APE1 [5]: no effect
- inhibition of DNA polymerase β (DNA polymerase β): inhibit
- MPG activity in whole cell extract (MPG [6]; A549 extract): inhibited
- MPG activity in whole cell extract (MPG [6]; HeLa extract): inhibited

SMILES: O=c1c(O)c(-c2ccc(O)c(O)c2)oc2cc(O)cc(O)c12 [Quercetin]
- MPG activity in whole cell extract (MPG [6]; HeLa extract): did not have an effect

From PMC4339462 (Bioorganic & medicinal chemistry, 2015)
